Rows were chosen to be rich in hits. Some 2.2% of all compounds tested hit in one or more screens of this group.
PTEN del growth: growth suppressors of cells with PTEN tumor suppressor deletion. HCT116 PTEN-null viability, CellTiter-Glo, 60 h; stronger effect = lower value. viability, % at 10 µM. 140,000 compounds, 1.2% hits;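 active = viability at or below a set limit, 4 SD under the median of all tested compounds, cut at about 3.7% in these data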;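 also: PTEN knockout HCT116 line with beta catenin targeted HCT116 as companion control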
Autophagy HCS: autophagy modulation, high-content screen. MEF GFP-LC3 puncta imaging; test concentration mostly 10 µM. calls only at 10 µM (by protocol). 190,000 compounds, 0.98% hits. AID 463193;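 active = percentage of spot-positive cells more than 3 SD above its plate mean, without a fluorescence outlier flag or 80% toxicity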;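 also: spot-positive cell cutoff set from DMSO-treated cells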
sdo1 growth: sdo1-depleted yeast growth rescue; S. cerevisiae sdo1-depleted JHY4D growth rescue, OD600 30 h; stronger effect = higher value; pdr5 snq2 efflux-pump mutant strain; z-score at 10 µM; 140,000 compounds, 0.21% hits; AID 817;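 active = z-score above 3 at both the 24 hr and the 30 hr optical density reads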;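 also: z-score against mean and SD of all compound wells on the same plate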
Dynein transport: blocks dynein driven cargo transport along microtubules; 3617.4 mouse cells, GR-EGFP nuclear translocation imaging; test concentration mostly 20 µM; stimulated with dexamethasone, 1 µM; stronger effect = lower value; z-score, hits read low; 220,000 compounds, 0.47% hits; AID 1381;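 active = plate z-score of nuclear minus cytoplasmic receptor signal below a set negative limit, without overly bright fluorescence or cell loss, cut at about -3.5 in these data, passing the limit was not always enough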;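 also: z-score of nuclear minus cytoplasmic ring GR-EGFP intensity difference per well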
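Buffer or medium: tet-free, stripped-serum medium; reagent: dexamethasone at 1.0 µM final, 30 min; incubation: 48 h induction, 1 h compound, 30 min dex at 37 °C; measured by: formaldehyde fixation, Hoechst nuclear stain, 10x automated fluorescence imaging; read-out: nuclear-to-cytoplasmic GR-EGFP distribution per well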
HCT116 bCat-KO: beta-catenin-lacking colon tumor cell growth suppression. AID 818. 140,000 compounds, 1.5% hits. HCT116 beta-catenin knockout viability, CellTiter-Glo, 60 h; stronger effect = lower value. viability, % at 10 µM;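 active = viability at or under a set limit, the compound median less 4 SD, cut at about 6% in these data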;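 also: 0% = Hyamine 1622 control at 20 µM and 100% = untreated cell control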
Starred values were filed as active, the others as inactive; i = inactive; / = no result shown; + = active, no number.

SMILES | PTEN del growth | Autophagy HCS | sdo1 growth | Dynein transport | HCT116 bCat-KO
Cc1cc(C)c(C)c(OC(=O)c2sc(Cl)nc2C)c1 | 2.3* | i | -0.79 | -0.49 | 1.7*
COCCCNC(=S)Nc1ccc(CC(=O)O)cc1 | 101 | i | 0.19 | 1.6 | 96
CC(C)(CC(=O)O)CC(=O)Nc1cc(-c2ccccc2)[nH]n1 | / | / | / | -0.72 | /
CCc1ccc(OCC(O)CN2CCC(CN3C(=O)c4cccc5cccc(c45)C3=O)CC2)cc1 (centres undefined) | 1.2* | i | -0.29 | -0.46 | 1.1*
Cn1cc(C(=O)N/N=C/c2cccc([N+](=O)[O-])c2)c2ccccc21 | / | / | / | -0.54 | /
O=C(Nc1ccc(Nc2ccccc2)cc1)c1ccco1 | 91 | i | 0.63 | 0.073 | 101
COc1ccc(/C=N/Nc2cc(C)nc(-n3nc(C)cc3C)n2)c(OC)c1 | 2.4* | i | -0.86 | -0.21 | 2.6*
Cc1ccccc1OCCNc1cc(N2CC(C)NC(C)C2)ccc1[N+](=O)[O-] (centres undefined) | / | + | / | 0.26 | /
Cc1nc2c3cc(Cl)ccc3n(CCN3CCCCC3)c2s1 | 25 | + | -0.15 | 0.45 | 21
COc1ccc(CS(=O)(=O)c2nc(C)cc(C)c2S(C)(=O)=O)cc1 | / | i | / | 1.3 | /
CCCCC(=O)Nc1ccc(NC(=O)CC)cc1OC | 98 | i | 0.35 | 1.3 | 97
O=C(N/N=C/c1ccc2c(c1)OCO2)c1cc2ccccc2o1 | / | / | / | -0.089 | /
CN(CCCNC(=O)CSc1cc(=O)n(C)c2cc(Cl)ccc12)Cc1ccccc1 | / | i | / | 0.9 | /
CCOC(=O)c1oc2nc3c(cc2c1N)COC(C)(C)C3 | 119 | + | 0.36 | -0.68 | 95
Cn1c(NC(=O)C2CCCO2)cc(=O)n(C)c1=O (centres undefined) | 95 | i | 0.89 | -0.73 | 98
COc1cc2c(cc1N/C=C(\C#N)c1nc(-c3ccccc3)cs1)oc1ccccc12 | / | + | / | 0.053 | /
COCCn1c(-c2ccc(Cl)cc2Cl)nc2c(c(=O)c3ccccc3n2C)c1=O | 83 | + | -0.76 | 0.86 | 76
CCN1C(=O)/C(=C/N2CCc3ccccc32)SC1=S | 79 | + | -0.57 | -0.11 | 83
CSc1nc(=S)n(Cc2ccccc2)c(C)c1C(C)=O | 88 | + | -0.49 | -0.71 | 90
C/C(=N/NC(=O)c1cc(-c2cccc([N+](=O)[O-])c2)n[nH]1)c1cccc(O)c1 | / | / | / | -0.85 | /
COc1ccc(/C=N/NC(=O)COc2ccccc2-c2ccccc2)cc1 | 17 | i | -0.86 | 1.7 | 15
O=C(CCn1cccc1)Nc1cc(F)ccc1F | 95 | i | -0.03 | -0.99 | 97
O=C1c2nc3cc(-c4ccco4)[nH]n3c(=O)c2CN1C1CCCCC1 | / | / | / | -0.25 | /
Cc1ccc(S(=O)(=O)NC(=O)NN2CCCCCC2)cc1 | 100 | + | 0.23 | 0.67 | 101
Cc1cc(C)c2c(N)c(C(=O)c3ccc(Cl)cc3)sc2n1 | 78 | i | -0.79 | -0.39 | 86
SMILES | PTEN del growth | Autophagy HCS | sdo1 growth | Dynein transport | HCT116 bCat-KO
CN1CCN(c2ccccc2NC(=O)c2ccc(-c3ccc(Cl)cc3Cl)o2)CC1 | 7 | i | -2.3 | 0.075 | 5.5*
COc1ccc(N2CCN(S(=O)(=O)c3cc(C)ccc3OC)CC2)cc1 | / | i | / | 0.52 | /
CCC1CCc2c(c3ccccc3[nH]c2=O)O1 (centres undefined) | 73 | i | -0.67 | -0.41 | 89
CNC(=S)N/N=C1\C(=O)c2cccc3cccc1c23 | 1.2* | + | -0.06 | 0.84 | 2.6*
CCOc1ncccc1C(=O)OCC(=O)N(CC)c1ccccc1 | / | + | / | -0.73 | /
Cc1cccc(NC(=O)c2sc3nc(N)c(C#N)cc3c2N)c1 | 38 | i | 0.26 | -0.52 | 83
Cn1c(=O)c2c(nc(Cc3ccc(N)cc3)n2C)n(C)c1=O | / | / | / | -0.65 | /

From PubChem BioAssay
